In BindingDB's records for doi:10.1021/jm00089a014 (Genentech, 1992):
Where a SMILES comes first, the peptide text is derived from it.

Target: Integrin alpha-IIb/beta-3 (Homo sapiens, UniProt P08514+P05106)
Test: Inhibition of ADP-induced platelet aggregation in human platelet-rich plasma
Summary of the method: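 Human blood drawn into 3.8% sodium citrate (9:1); PRP from 180g spin, 12 min, 22 °C; count adjusted to 3 × 10^8/mL with PPP. PRP preincubated with test sample 5 min at 37 °C in aggregometer, then ADP 17.2 µM final. Inhibition from transmittance change at 5 min versus no-sample maximum; 12-14 concentrations over ~200-fold range; IC50 by four-parameter fit; n ≥ 3.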

Sequence of Integrin alpha-IIb/beta-3 (P05106 27-788 limits assumed): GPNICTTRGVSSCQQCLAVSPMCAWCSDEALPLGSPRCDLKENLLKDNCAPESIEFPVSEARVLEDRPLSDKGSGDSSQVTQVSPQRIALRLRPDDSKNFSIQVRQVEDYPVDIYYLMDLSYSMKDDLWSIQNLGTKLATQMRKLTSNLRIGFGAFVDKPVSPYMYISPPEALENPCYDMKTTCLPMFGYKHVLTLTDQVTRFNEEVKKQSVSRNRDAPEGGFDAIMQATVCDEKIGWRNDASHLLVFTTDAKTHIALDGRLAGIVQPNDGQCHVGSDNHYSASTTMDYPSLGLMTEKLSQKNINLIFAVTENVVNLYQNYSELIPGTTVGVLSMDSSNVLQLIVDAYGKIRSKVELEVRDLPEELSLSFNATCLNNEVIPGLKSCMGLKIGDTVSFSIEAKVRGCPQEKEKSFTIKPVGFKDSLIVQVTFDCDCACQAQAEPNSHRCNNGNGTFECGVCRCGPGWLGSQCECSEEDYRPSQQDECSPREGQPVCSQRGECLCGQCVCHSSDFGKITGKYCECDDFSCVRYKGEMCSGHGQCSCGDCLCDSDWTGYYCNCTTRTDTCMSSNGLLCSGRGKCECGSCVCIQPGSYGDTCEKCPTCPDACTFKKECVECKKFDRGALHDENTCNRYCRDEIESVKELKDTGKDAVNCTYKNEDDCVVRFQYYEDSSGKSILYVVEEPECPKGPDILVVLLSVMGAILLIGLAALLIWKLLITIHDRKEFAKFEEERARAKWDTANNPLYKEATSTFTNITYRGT
Sequence of Integrin alpha-IIb/beta-3 (P08514 32-887 limits assumed): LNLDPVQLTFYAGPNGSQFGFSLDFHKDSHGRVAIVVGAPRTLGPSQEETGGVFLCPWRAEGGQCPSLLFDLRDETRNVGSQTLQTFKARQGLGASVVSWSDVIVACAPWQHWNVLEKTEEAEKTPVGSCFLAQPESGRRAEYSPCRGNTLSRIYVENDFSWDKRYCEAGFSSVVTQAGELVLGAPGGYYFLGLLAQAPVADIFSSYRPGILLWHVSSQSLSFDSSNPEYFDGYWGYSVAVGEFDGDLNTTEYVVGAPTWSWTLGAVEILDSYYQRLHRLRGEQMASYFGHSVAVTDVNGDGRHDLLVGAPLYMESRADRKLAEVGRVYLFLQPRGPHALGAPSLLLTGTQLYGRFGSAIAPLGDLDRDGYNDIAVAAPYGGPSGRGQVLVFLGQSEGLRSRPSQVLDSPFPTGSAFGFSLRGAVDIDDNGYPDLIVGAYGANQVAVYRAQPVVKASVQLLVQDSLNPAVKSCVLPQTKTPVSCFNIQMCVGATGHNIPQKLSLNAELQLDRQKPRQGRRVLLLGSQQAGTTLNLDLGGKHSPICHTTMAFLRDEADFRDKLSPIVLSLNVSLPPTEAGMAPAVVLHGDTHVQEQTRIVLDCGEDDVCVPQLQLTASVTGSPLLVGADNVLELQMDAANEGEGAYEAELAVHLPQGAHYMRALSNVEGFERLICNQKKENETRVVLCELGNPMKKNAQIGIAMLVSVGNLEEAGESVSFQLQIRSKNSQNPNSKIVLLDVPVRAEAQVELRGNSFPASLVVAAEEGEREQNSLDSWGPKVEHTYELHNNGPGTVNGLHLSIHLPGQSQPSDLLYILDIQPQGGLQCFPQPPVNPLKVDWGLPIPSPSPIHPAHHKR
Sequence of Integrin alpha-IIb/beta-3 (P08514 891-1039 limits assumed): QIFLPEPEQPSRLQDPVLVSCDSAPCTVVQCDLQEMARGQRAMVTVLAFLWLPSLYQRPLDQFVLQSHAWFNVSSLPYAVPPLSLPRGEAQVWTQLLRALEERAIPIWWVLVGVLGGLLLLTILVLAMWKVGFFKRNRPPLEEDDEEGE

SMILES	IC50 [µM]
N=C(N)NCCC[C@@H]1NC(=O)[C@H](CCC(=O)O)NC(=O)C[S+]([O-])C[C@@H](C(=O)O)NC(=O)[C@H](CC(=O)O)NC(=O)CNC1=O (some centres undefined)	0.9
N=C(N)NCCC[C@@H]1NC(=O)[C@H](Cc2c[nH]c3ccccc23)NC(=O)CSC[C@@H](C(=O)O)NC(=O)[C@H](CC(=O)O)NC(=O)CNC1=O	0.46
N=C(N)NCCC[C@@H]1NC(=O)[C@H](Cc2cnc[nH]2)NC(=O)CSC[C@@H](C(=O)O)NC(=O)[C@H](CC(=O)O)NC(=O)CNC1=O	0.54
N=C(N)NCCC[C@@H]1NC(=O)CNC(=O)C(c2ccccc2C(F)(F)F)SC[C@@H](C(=O)O)NC(=O)[C@H](CC(=O)O)NC(=O)CNC1=O (some centres undefined)	0.15
CSCC[C@@H]1NC(=O)CSC[C@@H](C(=O)O)NC(=O)[C@H](CC(=O)O)NC(=O)CNC(=O)[C@H](CCCNC(=N)N)NC1=O	1.06
N=C(N)NCCC[C@@H]1NC(=O)[C@@H](Cc2ccc(O)cc2)NC(=O)CS(=O)(=O)C[C@@H](C(=O)O)NC(=O)[C@H](CC(=O)O)NC(=O)CNC1=O	0.21
C[C@@H]1NC(=O)C[S+]([O-])C[C@@H](C(=O)O)NC(=O)[C@H](CC(=O)O)NC(=O)CNC(=O)[C@H](CCCNC(=N)N)NC1=O (some centres undefined)	0.61
N=C(N)NCCC[C@@H]1NC(=O)CNC(=O)C(c2ccc(C(F)(F)F)cc2)SC[C@@H](C(=O)O)NC(=O)[C@H](CC(=O)O)NC(=O)CNC1=O (some centres undefined)	0.9
N=C(N)NCCC[C@@H]1NC(=O)[C@@H](Cc2ccccc2)NC(=O)C[S+]([O-])C[C@@H](C(=O)O)NC(=O)[C@H](CC(=O)O)NC(=O)CNC1=O (some centres undefined)	0.44
CCC1SC[C@@H](C(=O)O)NC(=O)[C@H](CC(=O)O)NC(=O)CNC(=O)[C@H](CCCNC(=N)N)NC(=O)CNC1=O (some centres undefined)	4.85
N=C(N)NCCC[C@@H]1NC(=O)[C@@H](Cc2ccc(O)cc2)NC(=O)C[S+]([O-])C[C@@H](C(=O)O)NC(=O)[C@H](CC(=O)O)NC(=O)CNC1=O (some centres undefined)	0.12
N=C(N)NCCC[C@@H]1NC(=O)[C@H](Cc2ccccc2)NC(=O)CSC[C@@H](C(=O)O)NC(=O)[C@H](CC(=O)O)NC(=O)CNC1=O	0.22
N=C(N)NCCC[C@@H]1NC(=O)CNC(=O)C[S+]([O-])C[C@@H](C(=O)O)NC(=O)[C@H](CC(=O)O)NC(=O)CNC1=O (some centres undefined)	0.37
N=C(N)NCCC[C@@H]1NC(=O)[C@@H](Cc2cnc[nH]2)NC(=O)CSC[C@@H](C(=O)O)NC(=O)[C@H](CC(=O)O)NC(=O)CNC1=O	1.08
N=C(N)NCCC[C@@H]1NC(=O)[C@H](Cc2ccc(O)cc2)NC(=O)C[S+]([O-])C[C@@H](C(=O)O)NC(=O)[C@H](CC(=O)O)NC(=O)CNC1=O (some centres undefined)	0.45
N=C(N)NCCC[C@@H]1NC(=O)[C@@H](Cc2ccccc2)NC(=O)CSC[C@@H](C(=O)O)NC(=O)[C@H](CC(=O)O)NC(=O)CNC1=O	18.5
N=C(N)NCCC[C@@H]1NC(=O)CNC(=O)C(c2cccc3ccccc23)SC[C@@H](C(=O)O)NC(=O)[C@H](CC(=O)O)NC(=O)CNC1=O (some centres undefined)	0.78
N=C(N)NCCC[C@@H]1NC(=O)CNC(=O)CS(=O)(=O)C[C@@H](C(=O)O)NC(=O)[C@H](CC(=O)O)NC(=O)CNC1=O	7.7
N=C(N)NCCC[C@@H]1NC(=O)CNC(=O)[C@@H](Cc2ccccc2)SC[C@@H](C(=O)O)NC(=O)[C@H](CC(=O)O)NC(=O)CNC1=O	7
N=C(N)NCCC[C@@H]1NC(=O)CNC(=O)C(c2ccc(-c3ccccc3)cc2)SC[C@@H](C(=O)O)NC(=O)[C@H](CC(=O)O)NC(=O)CNC1=O (some centres undefined)	1.48
N=C(N)NCCC[C@@H]1NC(=O)[C@H](CCCCN)NC(=O)CSC[C@@H](C(=O)O)NC(=O)[C@H](CC(=O)O)NC(=O)CNC1=O	0.6
N=C(N)NCCC[C@@H]1NC(=O)[C@H](CO)NC(=O)CSC[C@@H](C(=O)O)NC(=O)[C@H](CC(=O)O)NC(=O)CNC1=O	0.48
C[C@H](O)[C@H]1NC(=O)CSC[C@@H](C(=O)O)NC(=O)[C@H](CC(=O)O)NC(=O)CNC(=O)[C@H](CCCN=C(N)N)NC1=O	2.92
CC[C@@H](C)[C@H]1NC(=O)CSC[C@@H](C(=O)O)NC(=O)[C@H](CC(=O)O)NC(=O)CNC(=O)[C@H](CCCN=C(N)N)NC1=O	6.08
C[C@@H](O)[C@@H]1NC(=O)C[S+]([O-])C[C@@H](C(=O)O)NC(=O)[C@H](CC(=O)O)NC(=O)CNC(=O)[C@H](CCCN=C(N)N)NC1=O (some centres undefined)	0.1
CC(=O)NCC(=O)N[C@@H](CCCNC(=N)N)C(=O)NCC(=O)N[C@@H](CC(=O)O)C(=O)N[C@H](C(N)=O)C(C)C (Ac-GRGDV-NH2)	> 500

Further compounds by falling IC50, results first:

IC50 [µM]	SMILES
77	CC(=O)NCC(=O)N[C@@H](CCCNC(=N)N)C(=O)NCC(=O)N[C@@H](CC(=O)O)C(=O)N[C@H](C(=O)O)C(C)C (Ac-GRGDV-OH)
64.3	N=C(N)NCCC[C@@H]1NC(=O)CNC(=O)CCSC[C@@H](C(=O)O)NC(=O)[C@H](CC(=O)O)NC(=O)CNC1=O
34.3	N=C(N)NCCC[C@@H]1NC(=O)CCNC(=O)CSC[C@@H](C(=O)O)NC(=O)[C@H](CC(=O)O)NC(=O)CNC1=O
30.8	N=C(N)NCCC[C@@H]1NC(=O)c2cccc(c2)CSC[C@@H](C(=O)O)NC(=O)[C@H](CC(=O)O)NC(=O)CNC1=O
8.74	CC(C)[C@H]1NC(=O)CSC[C@@H](C(=O)O)NC(=O)[C@H](CC(=O)O)NC(=O)CNC(=O)[C@H](CCCNC(=N)N)NC1=O
4.78	N=C(N)NCCC[C@@H]1NC(=O)[C@@H](Cc2c[nH]c3ccccc23)NC(=O)CSC[C@@H](C(=O)O)NC(=O)[C@H](CC(=O)O)NC(=O)CNC1=O
4.6	N=C(N)NCCC[C@@H]1NC(=O)[C@H](CCC(=O)O)NC(=O)CSC[C@@H](C(=O)O)NC(=O)[C@H](CC(=O)O)NC(=O)CNC1=O
4	N=C(N)NCCC[C@@H]1NC(=O)CNC(=O)C(c2ccc3ccccc3c2)SC[C@@H](C(=O)O)NC(=O)[C@H](CC(=O)O)NC(=O)CNC1=O (some centres undefined)
2.23	N=C(N)NCCC[C@@H]1NC(=O)[C@H](Cc2ccccc2)NC(=O)C[S+]([O-])C[C@@H](C(=O)O)NC(=O)[C@H](CC(=O)O)NC(=O)CNC1=O (some centres undefined)
1.9	N=C(N)NCCC[C@@H]1NC(=O)CNC(=O)[C@H](Cc2ccccc2)SC[C@@H](C(=O)O)NC(=O)[C@H](CC(=O)O)NC(=O)CNC1=O
1.5	CCCC1SC[C@@H](C(=O)O)NC(=O)[C@H](CC(=O)O)NC(=O)CNC(=O)[C@H](CCCNC(=N)N)NC(=O)CNC1=O (some centres undefined)
0.68	N=C(N)NCCC[C@@H]1NC(=O)[C@H](CCC(N)=O)NC(=O)CSC[C@@H](C(=O)O)NC(=O)[C@H](CC(=O)O)NC(=O)CNC1=O
0.46	N=C(N)NCCC[C@@H]1NC(=O)[C@H](CC(N)=O)NC(=O)C[S+]([O-])C[C@@H](C(=O)O)NC(=O)[C@H](CC(=O)O)NC(=O)CNC1=O (some centres undefined)
0.27	CC[C@H](C)[C@@H]1NC(=O)CSC[C@@H](C(=O)O)NC(=O)[C@H](CC(=O)O)NC(=O)CNC(=O)[C@H](CCCN=C(N)N)NC1=O
0.25	N=C(N)NCCC[C@@H]1NC(=O)[C@H](CCCN)NC(=O)CSC[C@@H](C(=O)O)NC(=O)[C@H](CC(=O)O)NC(=O)CNC1=O
0.24	C[C@@H](O)[C@@H]1NC(=O)CSC[C@@H](C(=O)O)NC(=O)[C@H](CC(=O)O)NC(=O)CNC(=O)[C@H](CCCN=C(N)N)NC1=O
0.2	CC(C)C[C@@H]1NC(=O)CSC[C@@H](C(=O)O)NC(=O)[C@H](CC(=O)O)NC(=O)CNC(=O)[C@H](CCCNC(=N)N)NC1=O
0.08	CC(C)[C@@H]1NC(=O)CSC[C@@H](C(=O)O)NC(=O)[C@H](CC(=O)O)NC(=O)CNC(=O)[C@H](CCCNC(=N)N)NC1=O
